Data on 167 variants can be found in the RNAGym collection of RNA variant scans (doi:10.1002/anie.201605470).

B1: Osa-1-4 twister ribozyme (parent)
chain: CCGCCUAACACUGCCAAUGCCGGUCCCAAGCCCGGAUAAAAGUGGAGGGGGCGG

The data set covers variants of B1. As to the kind of experiment: self-cleavage, relative activity (ratio to wild type); higher = more cleavage; co-transcriptional. In short, it runs like this: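 A DNA template encoding a 54-nucleotide twister ribozyme from Oryza sativa was made so that each of the 48 positions downstream of the cleavage site carried 97 % wild-type base and 1 % of each other base. Transcription in vitro ran for 2 h at 37 °C, during which the ribozyme could cleave itself. Reverse transcription used a template-switching oligonucleotide, and the products were PCR-amplified and deep-sequenced. Each read was scored as cleaved or uncleaved by whether upstream sequence was present, and relative activity is the fraction cleaved normalised to wild type.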
As to G23A G47C, the self-cleavage is 0.06.
With G22U G54A the figure was 0.58.
Take G22U G54U: the self-cleavage is 0.6.
Next, G22U G54C: 0.64; G22U G51A: 0.1; G22U G51C: 0.08.
As to G22U G51U, the self-cleavage came out at 0.38.
Take C21U G35A: the self-cleavage turned out to be 0.98.
With C21U G35U the figure was 0.57; with C21U G35C, 0.1.
In the case of G22A U18G, the self-cleavage was determined as 0.94.
With G22A U18C the figure was 0.98.
As to G22A U18A, the self-cleavage came to 1.02.
For the variant G22A G23A, the self-cleavage was 0.12.
Next, G22A G23C: 0.05; G22A G23U: 0.08; G22U G50A: 0.91.
With G22U G50C, the self-cleavage was determined as 0.3.
Regarding G22U G50U, the self-cleavage was 0.75.
Take C21U U18G: the self-cleavage amounted to 0.78.
Regarding C21U U18C, the self-cleavage was determined as 1.03.
Next, C21U U18A: 1; C21U G42A: 0.51; C21U G42C: 0.18.
For C21U G42U, the self-cleavage came to 0.09.
As for G22U G30C, the self-cleavage was found to be 0.04.
With G22U G30U the figure was 0.03; with G22U G30A, 0.03; with G22U G45C, 0.04.
With G22U G45U the figure was 0.06; with G22U G45A, 0.11.
For the variant G22U G34C, the self-cleavage came out at 0.4.
Consider G22U G34U, for which the self-cleavage worked out at 0.79.
With G22U G34A the figure was 0.19; with G23A G42U, 0.05.
G23A G42A: the self-cleavage turned out to be 0.08.
With G23A G42C the figure was 0.07; with C21U G48U, 0.1; with C21U G48C, 0.11.
As for C21U G48A, the self-cleavage was 0.1.
Consider G23A U12G, for which the self-cleavage is 0.07.
With G23A U12A the figure was 0.1.
As for G23A U12C, the self-cleavage stood at 0.08.
In the case of G22A U37G, the self-cleavage is 1.
With G22A U37A the figure was 1.06.
As for G22A U37C, the self-cleavage worked out at 1.01.
With G23C G30U the figure was 0.02; with G23C G30A, 0.02.
Regarding G23C G30C, the self-cleavage was 0.02.
Consider G23A G44U, for which the self-cleavage is 0.18.
For the variant G23A G44C, the self-cleavage came out at 0.27.
With G23A G44A the figure was 0.15.
For the variant G22C G44C, the self-cleavage came to 0.06.
With G22C G44U, the self-cleavage amounted to 0.07.
With G22C G44A the figure was 0.07.
With G22C U12C the figure was 0.07; with G22C U12A, 0.05; with G22C U12G, 0.03.
With G22U U12A the figure was 0.13.
Consider G22U U12G, for which the self-cleavage was 0.05.
Next, G22U U12C: 0.1; G22A: 1.05; G22C: 0.19.
For the variant G22U, the self-cleavage came out at 0.93.
On to G22C G34C, for which the self-cleavage stood at 0.05.
Next, G22C G34A: 0.05; G22C G34U: 0.05; C21U G34U: 1.05.
As for C21U G34A, the self-cleavage turned out to be 1.05.
For C21U G34C, the self-cleavage was 0.96.
As to G22C G53C, the self-cleavage was determined as 0.03.
On to G22C G53U, for which the self-cleavage is 0.04.
With G22C G53A the figure was 0.06; with G22C G48C, 0.02.
With G22C G48U the figure was 0.02; with G22C G48A, 0.02; with G22C G50C, 0.05.
With G22C G50U the figure was 0.11.
For G22C G50A, the self-cleavage was 0.34.
As for G22U U37A, the self-cleavage was 0.93.
With G22U U37G the figure was 0.92; with G22U U37C, 0.55; with G23C G34A, 0.06.
With G23C G34C the figure was 0.04; with G23C G34U, 0.04; with G22C G30A, 0.03.
As to G22C G30C, the self-cleavage was determined as 0.02.
In the case of G22C G30U, the self-cleavage is 0.02.
Consider G22A U43A, for which the self-cleavage was determined as 0.3.
In the case of G22A U43C, the self-cleavage stood at 0.18.
Take G22A U43G: the self-cleavage worked out at 0.1.
G22C G49C: the self-cleavage was determined as 0.03.
With G22C G49U, the self-cleavage is 0.03.
Take G22C G49A: the self-cleavage stood at 0.03.
With C21U G45A the figure was 0.22; with C21U G45C, 0.07; with C21U G45U, 0.11.
Consider G22U U18G, for which the self-cleavage was 0.82.
As for G22U U18C, the self-cleavage turned out to be 0.68.
As for G22U U18A, the self-cleavage was 0.84.
With G22A G51U the figure was 0.67; with G22A G51A, 0.2; with G22A G51C, 0.14.
As to G22A G34A, the self-cleavage turned out to be 0.14.
With G22A G34U the figure was 0.21; with G22A G34C, 0.11; with C21U G49C, 0.08.
Next, C21U G49A: 0.14; C21U G49U: 0.14.
As for G22C U18A, the self-cleavage came out at 0.14.
For the variant G22C U18G, the self-cleavage came to 0.17.
Next, G22C U18C: 0.1; G22C G54U: 0.16.
Turning to G22C G54C, the self-cleavage turned out to be 0.15.
As to G22C G54A, the self-cleavage came out at 0.08.
Regarding G22A G54A, the self-cleavage turned out to be 0.77.
In the case of G22A G54U, the self-cleavage is 0.84.
Next, G22A G54C: 0.82; G22C U24G: 0.03.
Regarding G22C U24C, the self-cleavage was determined as 0.03.
With G22C U24A the figure was 0.04; with C21U U37A, 1.07; with C21U U37C, 1.05.
Next, C21U U37G: 1.04; G22U G49C: 0.05; G22U G49A: 0.07.
With G22U G49U the figure was 0.05.
Turning to G22C G51U, the self-cleavage was determined as 0.04.
Next, G22C G51C: 0.03; G22C G51A: 0.04.
In the case of G22A G48A, the self-cleavage came out at 0.08.
For G22A G48C, the self-cleavage was 0.09.
In the case of G22A G48U, the self-cleavage was determined as 0.08.
Regarding C21U U24C, the self-cleavage was 0.26.
As to C21U U24G, the self-cleavage is 0.09.
As for C21U U24A, the self-cleavage came out at 0.29.
With G23C G47U the figure was 0.03; with G23C G47C, 0.03.
Next, G23C G47A: 0.03.
Next, C21U U12C: 0.33.
On to C21U U12G, for which the self-cleavage came to 0.26.
Next, C21U U12A: 0.73; G23C G44A: 0.04; G23C G44U: 0.04.
Consider G23C G44C, for which the self-cleavage was determined as 0.04.
On to G22C G47U, for which the self-cleavage turned out to be 0.04.
Next, G22C G47C: 0.02; G22C G47A: 0.03.
Turning to C21U C32U, the self-cleavage was determined as 0.13.
With G23A G35A the figure was 0.14; with G23A G35C, 0.08.
With G23A G35U the figure was 0.13; with G22A G49C, 0.08.
With G22A G49A the figure was 0.12.
For G22A G49U, the self-cleavage is 0.09.
For G23C G49U, the self-cleavage is 0.03.
As to G23C G49C, the self-cleavage worked out at 0.02.
For the variant G23C G49A, the self-cleavage turned out to be 0.03.
With G22A G47U the figure was 0.12.
With G22A G47C the figure was 0.08.
As for G22A G47A, the self-cleavage was 0.13.
As for G22U G53C, the self-cleavage stood at 0.05.
In the case of G22U G53U, the self-cleavage stood at 0.12.
For the variant G22U G53A, the self-cleavage is 0.1.
Next, G23A U18A: 0.59; G23A U18C: 0.49.
Consider G23A U18G, for which the self-cleavage amounted to 0.38.
